Tests used:
[1] = biological target: T1, Amine oxidase [flavin-containing] A (Homo sapiens, UniProt P21397); assay: Inhibition of human recombinant MAO-A expressed in baculovirus infected BTI cells using p-tyramine as substrate at 100000 nM after 15 mins by Amplex Red-based fluorescence assay; conditions: 0.25 h, 100 µM
T1 sequence (P21397 whole entry): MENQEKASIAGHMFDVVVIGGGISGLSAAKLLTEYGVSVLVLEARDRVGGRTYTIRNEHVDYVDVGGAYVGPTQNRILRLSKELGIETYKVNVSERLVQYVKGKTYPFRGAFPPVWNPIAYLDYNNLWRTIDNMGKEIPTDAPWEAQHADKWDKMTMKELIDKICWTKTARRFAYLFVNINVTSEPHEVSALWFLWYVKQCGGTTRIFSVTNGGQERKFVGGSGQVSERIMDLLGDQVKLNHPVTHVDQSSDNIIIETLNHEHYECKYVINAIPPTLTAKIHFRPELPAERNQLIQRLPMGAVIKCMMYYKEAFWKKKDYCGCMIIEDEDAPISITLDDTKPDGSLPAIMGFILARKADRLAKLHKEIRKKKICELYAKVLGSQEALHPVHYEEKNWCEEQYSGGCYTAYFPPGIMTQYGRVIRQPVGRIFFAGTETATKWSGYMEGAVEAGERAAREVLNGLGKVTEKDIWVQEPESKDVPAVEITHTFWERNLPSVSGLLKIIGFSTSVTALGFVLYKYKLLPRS
In short: (§1)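 Recombinant hMAO-A or hMAO-B, set to oxidize 165 pmol p-tyramine/min in controls, preincubated with compound for 15 min at 37 °C in the dark. Reaction started with Amplex Red, horseradish peroxidase (1 U/mL) and p-tyramine. Resorufin fluorescence read at 37 °C (ex 545, em 590 nm), with an enzyme-free buffer blank subtracted. Single highest concentration tested: 100000 nM, or 1×10⁶ nM.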

[2] = biological target: T2, Amine oxidase [flavin-containing] B (Homo sapiens, UniProt P27338); assay: Inhibition of human recombinant MAO-B expressed in baculovirus infected BTI cells using p-tyramine as substrate at 100000 nM after 15 mins by Amplex Red-based fluorescence assay; conditions: 0.25 h; for inhibition (INH): bti, 100 µM; in short: as §1
T2 sequence (P27338 whole entry): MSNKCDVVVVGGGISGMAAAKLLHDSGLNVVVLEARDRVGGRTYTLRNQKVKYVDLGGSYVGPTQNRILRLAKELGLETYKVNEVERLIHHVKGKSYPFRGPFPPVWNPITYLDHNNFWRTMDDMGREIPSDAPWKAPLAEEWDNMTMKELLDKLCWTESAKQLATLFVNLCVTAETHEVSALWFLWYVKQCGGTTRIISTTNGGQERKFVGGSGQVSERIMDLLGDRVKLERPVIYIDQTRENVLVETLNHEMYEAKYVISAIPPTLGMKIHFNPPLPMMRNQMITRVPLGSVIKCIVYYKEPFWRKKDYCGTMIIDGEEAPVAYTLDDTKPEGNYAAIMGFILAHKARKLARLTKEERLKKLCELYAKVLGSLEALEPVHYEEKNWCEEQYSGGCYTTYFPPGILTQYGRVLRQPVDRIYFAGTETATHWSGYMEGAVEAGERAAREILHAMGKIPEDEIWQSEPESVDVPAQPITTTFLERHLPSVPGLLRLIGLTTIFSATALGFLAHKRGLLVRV

[3] = biological target: T2, Amine oxidase [flavin-containing] B; assay: Inhibition of human recombinant MAO-B expressed in baculovirus infected BTI cells using p-tyramine as substrate after 15 mins by Amplex Red-based fluorescence assay; format: cell-based
[4] = biological target: T2, Amine oxidase [flavin-containing] B; assay: Inhibition of human recombinant MAO-B expressed in baculovirus infected BTI cells using p-tyramine as substrate at 1x10'6 nM after 15 mins by Amplex Red-based fluorescence assay; conditions: 0.25 h; in short: as §1

Row | inhibition (INH) [1] | IC50 [3] [nM] | Structure (SMILES) | other results
1 | Not Active | – | CC(=O)N1N=C(c2ccc(N(C)C)cc2)OC1c1ccc(Cl)c(Cl)c1 (stereo not given) | inhibition (INH) [2]: Not Active
2 | – | 204 | CC(=O)N1N=C(c2ccc(Cl)cc2)O[C@@H]1c1ccc(Cl)c(Cl)c1 | –
3 | Not Active | – | CC(=O)N1N=C(c2ccccc2)OC1c1ccc(Cl)c(Cl)c1 (stereo not given) | inhibition at 100 µM ([2]; BTI): 40%
4 | – | 523 | CC(=O)N1N=C(c2ccc([N+](=O)[O-])cc2)O[C@H]1c1ccc(Cl)c(Cl)c1 | –
5 | Not Active | 2460 | CC(=O)N1N=C(c2ccccc2C)OC1c1ccc(Cl)c(Cl)c1 (stereo not given) | –
6 | Not Active | 627 | CC(=O)N1N=C(c2ccc(Cl)cc2)OC1c1ccc(Cl)c(Cl)c1 (racemic) | –
7 | – | 7.61 | CC(=O)N1N=C(c2ccc([N+](=O)[O-])cc2)O[C@@H]1c1ccc(Cl)c(Cl)c1 | –
8 | Not Active | 67.7 | CC(=O)N1N=C(c2ccc(Br)cc2)OC1c1ccc(Cl)c(Cl)c1 (stereo not given) | –
9 | – | – | CC(=O)N1N=C(c2ccc(Cl)cc2)O[C@H]1c1ccc(Cl)c(Cl)c1 | inhibition (INH) [2]: Not Active
10 | Not Active | 218 | COc1ccc(C2=NN(C(C)=O)C(c3ccc(Cl)c(Cl)c3)O2)cc1 (stereo not given) | –
11 | Not Active | 69400 | CC(=O)N1N=C(c2ccncc2)OC1c1ccc(Cl)c(Cl)c1 (stereo not given) | –
12 | Not Active | 9.46 | CC(=O)N1N=C(c2ccc([N+](=O)[O-])cc2)OC1c1ccc(Cl)c(Cl)c1 (racemic) | –
13 | Not Active | – | CC(=O)N1N=C(c2ccc(C#N)cc2)OC1c1ccc(Cl)c(Cl)c1 (stereo not given) | inhibition (INH) [2]: Not Active
14 | Not Active | 19.3 | CC(=O)N1N=C(c2ccc(C)cc2)OC1c1ccc(Cl)c(Cl)c1 (stereo not given) | –
15 | – | – | O=C(NCCN1CCOCC1)c1ccc(Cl)cc1 [MOCLOBEMIDE] | inhibition (INH) [4]: Not Active
